Assay results: ChEMBL document CHEMBL1146783, “Conformationally restricted analogs of deoxynegamycin” (Bioorg Med Chem Lett, 2004)
≈ marks a conversion by molar mass, not a printed value.

How the values were obtained:
Assay type in all cases: functional
[1] = tested on: Staphylococcus aureus; experiment: Minimum inhibitory concentration (MIC) against Staphylococcus aureus […]; Inactive
How it was run: (§1)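 Broth microdilution in Mueller–Hinton broth supplemented with 50% human serum; inoculum 5 × 10⁵ cfu/mL.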

[2] = tested on: Escherichia coli; experiment: Minimum inhibitory concentration (MIC) against Escherichia coli MG1655 tolC; Inactive; how it was run: as §1
[3] = tested on: Klebsiella pneumoniae; experiment: Minimum inhibitory concentration (MIC) against Klebsiella pneumoniae ATCC 13882; Inactive; how it was run: as §1
[4] = tested on: Escherichia coli; experiment: Minimum inhibitory concentration (MIC) against Escherichia coli ATCC 25922; Inactive; how it was run: as §1
[5] = tested on: Streptococcus pneumoniae; experiment: Minimum inhibitory concentration (MIC) against Streptococcus pneumoniae 1005; Inactive; how it was run: as §1
[6] = tested on: Enterobacter cloacae; experiment: Minimum inhibitory concentration (MIC) against Enterobacter cloacae ATCC 35030; Inactive; how it was run: as §1
[7] = tested on: Escherichia coli; experiment: Minimum inhibitory concentration (MIC) against Escherichia coli MG1655; Inactive; how it was run: as §1
[8] = tested on: Pseudomonas aeruginosa; experiment: Minimum inhibitory concentration (MIC) against Pseudomonas aeruginosa PA01; Inactive; how it was run: as §1
[9] = tested on: Escherichia coli; experiment: Minimum inhibitory concentration (MIC) against Escherichia coli MG1655; how it was run: as §1
[10] = tested on: Pseudomonas aeruginosa; experiment: Minimum inhibitory concentration (MIC) against Pseudomonas aeruginosa PA01; how it was run: as §1
[11] = tested on: Staphylococcus aureus; experiment: Minimum inhibitory concentration (MIC) against Staphylococcus aureus ATCC 25293; how it was run: as §1
[12] = tested on: Streptococcus pneumoniae; experiment: Minimum inhibitory concentration (MIC) against Streptococcus pneumoniae 1005; how it was run: as §1
[13] = tested on: Klebsiella pneumoniae; experiment: Minimum inhibitory concentration (MIC) against Klebsiella pneumoniae ATCC 13882; how it was run: as §1
[14] = tested on: Escherichia coli; experiment: Minimum inhibitory concentration (MIC) against Escherichia coli MG1655 tolC; how it was run: as §1
[15] = tested on: Enterobacter cloacae; experiment: Minimum inhibitory concentration (MIC) against Enterobacter cloacae ATCC 35030; how it was run: as §1
[16] = tested on: Escherichia coli; experiment: Minimum inhibitory concentration (MIC) against Escherichia coli ATCC 25922; how it was run: as §1
[17] = organism: Mus musculus; experiment: Compound was evaluated for its efficacy in an Escherichia coli murine septicemia model
How it was run: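 Mice infected intraperitoneally with about 1 × 10⁵ cfu of E. coli ATCC25922; compound given intravenously at 1 and 5 h post-infection.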

[18] = Escherichia coli, read-out: MIC
[19] = Pseudomonas aeruginosa, read-out: MIC
[20] = Staphylococcus aureus, ATCC 25293, read-out: MIC
[21] = Klebsiella pneumoniae, ATCC 13882, read-out: MIC
[22] = Escherichia coli, MG1655, read-out: MIC
[23] = Enterobacter cloacae, ATCC 35030, read-out: MIC
[24] = Escherichia coli, ATCC 25922, read-out: MIC

| SMILES | MIC [1] [µg/mL] | MIC [2] [µg/mL] | MIC [3] [µg/mL] | MIC [4] [µg/mL] | MIC [5] [µg/mL] | MIC [6] [µg/mL] | MIC [7] [µg/mL] | MIC [8] [µg/mL] | MIC [9, 18] [µg/mL] | MIC [10, 19] [µg/mL] | MIC [11, 20] [µg/mL] | MIC [12] [µg/mL] | MIC [13, 21] [µg/mL] | MIC [14, 22] [µg/mL] | MIC [15, 23] [µg/mL] | MIC [16, 24] [µg/mL] | other results |
| --- | --- | --- | --- | --- | --- | --- | --- | --- | --- | --- | --- | --- | --- | --- | --- | --- | --- |
| CN(CC(=O)O)NC(=O)C[C@H](N)Cc1csc(N)n1 | > 256 | > 256 | > 256 | > 256 | > 256 | > 256 | > 256 | > 256 | – | – | – | – | – | – | – | – | – |
| CN(CC(=O)O)NC(=O)C[C@H](N)C1CCCNC1 (stereo partly specified) | – | – | – | – | – | – | – | – | > 128 | > 128 | > 128 | > 128 | > 128 | > 128 | > 128 | > 128 | – |
| CN(CC(=O)O)NC(=O)C[C@H](N)/C=C(/F)CN | – | – | – | – | – | – | – | – | > 256 | > 256 | > 256 | 256 (≈ 1030 µM) | > 256 | > 256 | > 256 | > 256 | – |
| CN(CC(=O)O)NC(=O)C[C@H](N)c1csc(N)n1 | > 256 | > 256 | > 256 | > 256 | > 256 | > 256 | > 256 | > 256 | – | – | – | – | – | – | – | – | – |
| CN(CC(=O)O)NC(=O)C[C@H](N)CCCN | – | – | – | – | – | – | – | – | 8 (≈ 34.4 µM) | 64 (≈ 276 µM) | 64 (≈ 276 µM) | 64 (≈ 276 µM) | 8 (≈ 34.4 µM) | 4 (≈ 17.2 µM) | 4 (≈ 17.2 µM) | 16 (≈ 68.9 µM) | ED50 [17]: 4.8 mg/kg |
| CN(CC(=O)O)NC(=O)CC(N)C1CCC(N)CC1 (stereo unspecified) | – | – | – | – | – | – | – | – | 64 (≈ 235 µM) | 256 (≈ 940 µM) | 128 (≈ 470 µM) | 128 (≈ 470 µM) | 32 (≈ 117 µM) | 32 (≈ 117 µM) | 128 (≈ 470 µM) | 128 (≈ 470 µM) | – |
| CN(CC(=O)O)NC(=O)C[C@H](N)/C=C(\F)CN | – | – | – | – | – | – | – | – | > 256 | > 256 | > 256 | 256 (≈ 1030 µM) | > 256 | > 256 | > 256 | > 256 | – |
| CN(CC(=O)O)NC(=O)CC1(N)CCC(N)CC1 (stereo unspecified) | > 256 | > 256 | > 256 | > 256 | > 256 | > 256 | > 256 | > 256 | – | – | – | – | – | – | – | – | – |
| CN(CC(=O)O)NC(=O)CC(N)C1CCCC(N)C1 (stereo unspecified) | – | – | – | – | – | – | – | – | 128 (≈ 470 µM) | > 256 | 256 (≈ 940 µM) | 128 (≈ 470 µM) | 64 (≈ 235 µM) | 64 (≈ 235 µM) | 256 (≈ 940 µM) | 256 (≈ 940 µM) | – |
| CN(CC(=O)O)NC(=O)C[C@H](N)Cc1csc(CCNC(=O)OC(C)(C)C)n1 | > 256 | > 256 | > 256 | > 256 | > 256 | > 256 | > 256 | > 256 | – | – | – | – | – | – | – | – | – |
| CN(CC(=O)O)NC(=O)C[C@H](N)CC1CC1N (stereo partly specified) | – | – | – | – | – | – | – | – | 64 (≈ 262 µM) | 256 (≈ 1050 µM) | 256 (≈ 1050 µM) | 128 (≈ 524 µM) | 32 (≈ 131 µM) | 32 (≈ 131 µM) | 128 (≈ 524 µM) | 64 (≈ 262 µM) | – |
| CN(CC(=O)O)NC(=O)C[C@H](N)Cc1csc(CNC(=O)OC(C)(C)C)n1 | > 256 | > 256 | > 256 | > 256 | > 256 | > 256 | > 256 | > 256 | – | – | – | – | – | – | – | – | – |
| CN(CC(=O)O)NC(=O)C[C@H](N)c1csc(CNC(=O)OC(C)(C)C)n1 | > 256 | > 256 | > 256 | > 256 | > 256 | > 256 | > 256 | > 256 | – | – | – | – | – | – | – | – | – |
| CN(CC(=O)O)NC(=O)C[C@H](N)/C=C/CN | – | – | – | – | – | – | – | – | > 256 | > 256 | > 256 | 256 (≈ 1110 µM) | > 256 | > 256 | > 256 | > 256 | – |
| CN(CC(=O)O)NC(=O)CC(N)[C@H]1CC[C@@H](N)C1 (stereo partly specified) | – | – | – | – | – | – | – | – | 128 (≈ 496 µM) | 256 (≈ 991 µM) | 128 (≈ 496 µM) | 128 (≈ 496 µM) | 64 (≈ 248 µM) | 64 (≈ 248 µM) | 128 (≈ 496 µM) | 128 (≈ 496 µM) | – |
| CN(CC(=O)O)NC(=O)C[C@H](N)C1CC1CN (stereo partly specified) | – | – | – | – | – | – | – | – | > 128 | > 128 | > 128 | – | > 128 | > 128 | > 128 | > 128 | – |
| CN(CC(=O)O)NC(=O)C[C@H](N)c1csc(CCNC(=O)OC(C)(C)C)n1 | > 256 | > 256 | > 256 | > 256 | > 256 | > 256 | > 256 | > 256 | – | – | – | – | – | – | – | – | – |
| CN(CC(=O)O)NC(=O)C[C@H](N)C1CC1N (stereo in doubt; 35e1) | – | – | – | – | – | – | – | – | – | – | – | – | – | – | – | – | MIC [9]: >128 µg/mL; MIC [10]: >128 µg/mL; MIC [11]: >128 µg/mL; MIC [13]: >128 µg/mL; MIC [14]: >128 µg/mL; MIC [15]: >128 µg/mL; MIC [16]: >128 µg/mL |
| CN(CC(=O)O)NC(=O)C[C@H](N)C1CC1N (stereo in doubt; 35e2) | – | – | – | – | – | – | – | – | 128 (≈ 556 µM) | 128 (≈ 556 µM) | 128 (≈ 556 µM) | – | 128 (≈ 556 µM) | 128 (≈ 556 µM) | 128 (≈ 556 µM) | 128 (≈ 556 µM) | – |
| CN(CC(=O)O)NC(=O)C[C@H](N)C[C@@H](O)CN [NEGAMYCIN] | – | – | – | – | – | – | – | – | – | – | – | – | – | – | – | – | ED50 [17]: 5.1 mg/kg |
